The structures appear in SMILES notation.

The first assay relates to Vero. Briefly: Anti-Herpes simplex virus type-1 activity in vero cells using plaque inhibition assay. The assay is classed as functional, cell-based, Chlorocebus sabaeus. The note with it: Chlorocebus sabaeus, Vero. The gist of the method: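 Plaque-reduction assay with HSV-1 McIntyre strain (titrated suspension) on confluent Vero monolayers. Cells infected with 100 PFU in MEM and adsorbed 2 h at 37 °C. Inoculum then replaced with MEM containing 0.2% γ-globulin plus serial concentrations of compound. Untreated infected wells served as CPE controls; CPE completed 1–2 days post-infection. Result given as IC50.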
One may read the IC50 as the concentration that gives 50% inhibition. A lower IC50 goes with inhibition by little substance. `O=C(O)C1=C(C(=O)Nc2cccc(F)c2F)CCC1` yielded an IC50 of 900 nM.

In turn, `O=C(O)C1=C(C(=O)Oc2ccc(F)c(F)c2F)CCC1` showed an IC50 of 1800 nM.

Compound `Nc1nc(N)c2nc(CO)cnc2n1` displayed an IC50 of 160 nM.

With `O=C(O)c1n[nH]nc1C(=O)O`, 5000 nM corresponded to half-maximal inhibition (IC50).

Regarding `O=C(O)CCCCC(=O)O` [ADIPIC ACID], the IC50 turned out to be 400 nM.

`O=C(O)C1=C(C(=O)Nc2c(F)cccc2F)CCC1` displayed an IC50 of 900 nM.

`Cc1cn([C@H]2C[C@H](O)[C@@H](CO)O2)c(=O)[nH]c1=O` [DOXRIBTIMINE] registered an IC50 of 400 nM.

Compound `O=C(O)C1=C(C(=O)Nc2ccc(F)c(F)c2F)CCC1` registered a concentration for half-maximal inhibition (IC50) of 900 nM.

In turn, `Cc1cc(=O)oc2cc(OCC(=O)O)ccc12` showed an IC50 of 70 nM. Against the preceding compound, the IC50 is about 13-fold lower.

`Cc1cn([C@@H]2O[C@H](CO)[C@@H](O)[C@H]2O)c(=O)nc1N` yielded an IC50 of 60 nM. The IC50 values of the last two compounds are within 1.5-fold of each other.

Compound `O=C1CN(/N=C/c2ccc([N+](=O)[O-])o2)C(=O)N1` [NITROFURANTOIN] came in with an IC50 of 900 nM.

For `O=C(O)CCC(=O)O` [SUCCINIC ACID], the IC50 was 1300 nM.

The compound `O=c1[nH]cnc2c1ncn2[C@@H]1O[C@H](CO)[C@@H](O)[C@H]1O` [INOSINE] yielded an IC50 of 230 nM.

In turn, `O=C(O)C1=C(C(=O)Oc2ccc(F)cc2F)CCC1` gave an IC50 of 1400 nM.

Compound `Cc1noc(C)c1[N+](=O)[O-]` displayed an IC50 of 900 nM.

As to `OC[C@H]1O[C@@H](n2cnc3cncnc32)[C@H](O)[C@@H]1O` [NEBULARINE], the IC50 came to 600 nM.

In turn, `O=C(CN1CCNCC1)N1CCCC1` showed an IC50 of 600 nM. This counts as sub-micromolar.

Regarding `O=C1NC(=O)C([N+](=O)[O-])C(=O)N1`, it took 1700 nM to reach half-maximal inhibition (IC50).

Compound `O=c1ccn([C@H]2C[C@H](O)[C@@H](CO)O2)c(=O)[nH]1` [DEOXYURIDINE] showed an IC50 of 2200 nM.

Regarding `Nc1ncnc2c1ncn2[C@@H]1O[C@H](CO)C[C@H]1O` [CORDYCEPIN], the IC50 turned out to be 500 nM.

Still in this assay, the particulars now being: vero.
`Cc1cn([C@H]2C[C@H](O)[C@@H](CO)O2)c(=O)[nH]c1=O` [DOXRIBTIMINE] had an IC50 of 300 nM.

The record behind these values is ChEMBL document CHEMBL1132358, “Virtual combinatorial syntheses and computational screening of new potential anti-herpes compounds” (J Med Chem, 1999).
